# This is a sample that favours compounds with a hit; in the whole collection about 4.6% have one here.
# OX1R antag-1 = antagonists of human orexin 1 receptor (OX1R) | OX1R-expressing cells, FRET antagonist read-out | 330,000 compounds, 1.8% hits | inhibition, % at 6.6 µM | Orexin/Hypocretin receptor type 1 (Homo sapiens), O43613 | AID 485270, 2010; in the data active = inhibition mostly above about 38%, no sharp cut-off; inactive = mostly below about 40%;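 also: 0% = agonist challenge alone and 100% = reference antagonist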
# Target sequence (O43613 whole entry, looked up): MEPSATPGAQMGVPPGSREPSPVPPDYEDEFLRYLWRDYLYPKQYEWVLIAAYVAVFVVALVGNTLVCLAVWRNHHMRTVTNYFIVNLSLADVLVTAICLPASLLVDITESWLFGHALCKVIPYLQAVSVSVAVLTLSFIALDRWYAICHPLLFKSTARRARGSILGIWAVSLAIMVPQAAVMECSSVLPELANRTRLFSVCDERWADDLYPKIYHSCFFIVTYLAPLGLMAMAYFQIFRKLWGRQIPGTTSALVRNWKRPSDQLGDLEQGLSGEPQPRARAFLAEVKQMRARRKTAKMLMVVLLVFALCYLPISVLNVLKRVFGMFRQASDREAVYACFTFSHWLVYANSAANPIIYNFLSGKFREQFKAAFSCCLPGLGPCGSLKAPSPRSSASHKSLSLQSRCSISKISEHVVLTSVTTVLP
# CHO parental Ca = ATP-evoked calcium signal inhibitors, parental CHO, primary screen, counter-screen for OX1R antagonist project, cell-based, fluorescence, Fluo-8 calcium dye. parental CHO-K1, ATP-induced calcium, Fluo-8 fluorescence. AID 463079, 2010. inhibition, % at 5.6 µM. 330,000 compounds, 0.63% hits;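 active = inhibition above that plate's mean sample inhibition plus 3 SD, cut at about 26% in these data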;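 also: 0% = ATP-challenged DMSO wells and 100% = DMSO wells without ATP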
#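 Assay system – parental CHO cells · Reagent – ATP stimulus · Detection – intracellular calcium via Fluo-8 no-wash fluorescent dye · Evaluation – percent inhibition of ATP-evoked calcium rise, normalized to controls · Controls – ATP wells versus no-ATP DMSO wells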
# TAAR1 ag = human TAAR1 agonists, primary screen, Fluo-8 calcium fluorescence, CHO RD-HGA16 cells; vehicle wells 0%, saturating PEA agonist 100%; activation, % at 3 µM; 360,000 compounds, 0.99% hits; AID 624467, 2012;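 active = activation above the mean activation of all test compounds in the run plus 3 SD, cut at about 38% in these data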
#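 Benchmarks: low control DMSO, high control PEA (EC100); System: CHO RD-HGA16 cells carrying human TAAR1 plus Gα16; Detection: Fluo-8 fluorescence, 5 s baseline then 140 s kinetic read; Schedule: 17-24 h plating, Fluo-8 75 min 37 °C, 30 min RT; Read-out basis: % activation from peak over basal fluorescence ratio, DMSO-to-PEA scaled.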
# OX1R antag-2 = OX1R (HCRTR1) antagonists, primary screen, fluorescence, CHO/OX1R cells, Fluo-8 calcium, orexin A | Orexin/Hypocretin receptor type 1 (Homo sapiens), O43613 | Fluo-8 calcium fluorescence | inhibition, % at 5 µM | 330,000 compounds, 0.43% hits;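 active = inhibition above its plate's threshold, mean inhibition of all tested compounds on the plate plus 3 SD, cut at about 37% in these data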;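 also: 0% = orexin A challenge wells and 100% = SB-334867-A antagonist wells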
# GPR7 antagonist = GPR7 receptor antagonists, primary screen, cell-based, fluorescence, single concentration; AID 1861, 2009; 290,000 compounds, 1.1% hits; inhibition, % at 4.4 µM; Neuropeptides B/W receptor type 1 (Homo sapiens), P48145; GPR7-expressing cells, fluorescence antagonist assay; in the data active = inhibition above about 16%, passing the limit was not always enough;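 also: cells stimulated with the agonist NPW; 0% = agonist with vehicle and 100% = vehicle without agonist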
# TAAR1 antagonist = human TAAR1 antagonists, primary screen, Fluo-8 calcium fluorescence, CHO RD-HGA16 cells; antagonist; inhibition, % at 3 µM; AID 624466, 2012; 360,000 compounds, 1.5% hits;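 active = inhibition above a per-plate cutoff, the mean inhibition of test compounds on that plate plus 3 SD, cut at about 49% in these data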;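 also: 0% = DMSO plus EC80 beta-PEA response and 100% = DMSO alone without agonist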
#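 System: RD-HGA16 CHO cells with stable hTAAR1 and Gα16 | Probe or stimulus: EC80 β-phenethylamine stimulus | Dosing: 3 µM, single point | Times: Dye loading 75 min at 37 °C, then 30 min room temperature | Measured by: Fluo-8 calcium-sensitive fluorescence | Read-out basis: % inhibition of agonist calcium response | Replicates: n of 1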
# GPR7 antag conf = GPR7 receptor antagonists, confirmation, cell-based, fluorescence, single concentration. GPR7-expressing cells, calcium fluorescence antagonist mode. shares compounds with GPR7 antagonist. AID 1952, 2009. inhibition, % at 4.4 µM. 2,400 compounds, 52% hits; in the data active = inhibition above about 24%;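 also: stimulated with the GPR7 agonist NPW; 0% = agonist plus vehicle and 100% = vehicle alone without agonist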
# MCHR1 antag = MCHR1 antagonists in cells, counter-screen for GPR7 antagonist project, cell-based, fluorescence, human; shares compounds with GPR7 antagonist; 2,400 compounds, 62% hits; MCHR1-expressing cells, fluorescence antagonist assay; inhibition, % at 4.4 µM; in the data active = inhibition above about 22%;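 also: 0% = vehicle with agonist and 100% = vehicle without agonist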
# An asterisk follows results filed as active; . = no result given.
SMILES,OX1R antag-1,CHO parental Ca,TAAR1 ag,OX1R antag-2,GPR7 antagonist,TAAR1 antagonist,GPR7 antag conf,MCHR1 antag
COc1cc2c(cc1NC(=O)CCCN1C(=O)CCC1=O)oc1ccccc12,37,-13,0,-11,-4,-6,.,.
Cc1ccc(CCNC(=O)C(C)n2nc(C)c3c(C)n(-c4ccccc4)nc3c2=O)cc1 (centres undefined),13,-16,-3,-29,-23,-27,.,.
O=P(c1ccccc1)(c1ccccc1)C1CCCO1 (centres undefined),9,-5,4,3,42*,8,-5,-11
CC(CCc1ccccc1)NC(=O)COC(=O)c1ccc(S(C)(=O)=O)c([N+](=O)[O-])c1 (centres undefined),69*,18,6,6,52*,20,92*,48*
Nc1nc(-c2ccccc2)c(N=Nc2cccnc2)s1,42,12,3,-19,-15,-8,.,.
COc1ccc(C2SCCN2C(=S)Nc2ccc(F)cc2)cc1 (centres undefined),-9,-1,14,-7,-1,10,.,.
COc1ccc(CN2C(=O)CCC2(C)c2nnnn2-c2ccc3c(c2)OCCO3)cc1 (centres undefined),.,.,0,.,.,-18,.,.
CCN1CCN(C(=O)c2ccc(CS(=O)(=O)Cc3ccccc3Cl)o2)CC1,.,.,2,.,.,-8,.,.
N=c1n(CCO)c2ccccc2n1CCOc1ccc(Cl)cc1Cl,18,9,9,-14,31*,-18,58*,43*
Cc1cc2c(c(=O)o1)[C@@]1(C(=O)Nc3ccccc31)C1=C(CCCC1=O)O2,.,.,1,.,.,-8,.,.
O=C(Nc1ccc(Cl)c(Cl)c1)c1ccncc1,32,-1,21,-15,10,14,.,.
Cc1cccc(C)c1NC(=O)CN(C)CC(=O)Nc1ccccc1Oc1ccccc1,21,-20,7,-10,32*,6,26*,26*
O=C(NC1CCCCC1)C(c1cccs1)N(Cc1cccs1)C(=O)c1ccco1 (centres undefined),39,-19,5,-4,25*,16,22,27*
COCCN1Cc2cccc(C(=O)Nc3ccc(S(=O)(=O)N4CCCCC4)cc3)c2C1=O,4,12,13,-2,24*,-11,-7,-9
CCNC(=O)C1CCCN(C(=O)c2cccc(C(F)(F)F)c2)CC1 (centres undefined),.,.,1,.,.,-3,.,.
O=C1C=CC(=O)N1c1ccc2c(c1)Cc1cc(F)ccc1-2,.,.,14,.,.,48,.,.
COc1ccc(NC(=O)c2ccc(C)cc2Cl)c([N+](=O)[O-])c1,35,9,2,-23,-13,2,.,.
O=P(OC1CCCCC1)(OC1CCCCC1)C(Nc1ccccc1)c1cccnc1 (centres undefined),19,-19,9,-12,32*,48,31*,39*
N/C(=N/OC(=O)c1cccc([N+](=O)[O-])c1)c1cccc([N+](=O)[O-])c1,10,0,2,9,-11,-14,.,.
C[C@@H]1ON(C)[C@H]2C[C@H]3c4cc(-c5ccc(F)cc5)ccc4CCN3C[C@@H]12,.,.,2,.,.,-15,.,.
COc1cccc(CNCCc2c[nH]c3ccccc23)c1OCc1ccc(F)cc1,16,-9,28,-2,25*,32,46*,65*
O=C(COc1cccc(NC(=O)c2cccc([N+](=O)[O-])c2)c1)c1ccc(Br)cc1,54,9,19,21,-2,83*,.,.
NC(=O)c1ncn([C@@H]2O[C@H](C(=O)N[C@H](Cc3ccccc3)C(=O)N3CCN(CC(=O)Nc4ccccn4)CC3)[C@@H](O)[C@H]2O)n1,.,.,1,.,.,-2,.,.
CCn1c(=O)c(=O)[nH]c2cc(C(=O)NC3CCCc4ccccc43)ccc21 (centres undefined),3,-11,6,-15,23*,-2,3,5
N=c1c(C(=O)NC2CCCCC2)cc2c(=O)n3ccccc3nc2n1CCc1ccccc1,31,-4,5,-1,32*,-9,39*,25*
SMILES,OX1R antag-1,CHO parental Ca,TAAR1 ag,OX1R antag-2,GPR7 antagonist,TAAR1 antagonist,GPR7 antag conf,MCHR1 antag
COc1ccc(NS(=O)(=O)c2cccc(C(=O)NN=C(C)c3ccco3)c2)cc1,1,-2,7,0,.,-1,.,.
CC(C)C(NC(=O)c1ccc(C(C)(C)C)cc1)C(=O)NCC(c1ccccc1)N(C)C (centres undefined),8,-17,2,-19,22*,-29,5,8
O=S(=O)(c1ccc(F)cc1F)N1CCCN(c2ccc(C(F)(F)F)cn2)CC1,0,-32,0,-14,-6,-27,.,.
CCC(=O)N(C(=O)CC)N1CCN(c2ccncc2S(=O)(=O)N2CCCCC2)CC1,14,-19,3,-31,34*,-4,45*,30*
CC(C)CC(=O)NC(Nc1ccc([N+](=O)[O-])cc1)C(Cl)(Cl)Cl (centres undefined),15,-3,16,-6,26*,7,14,45*
C=CCN1C(=O)S/C(=C\c2ccc3c(c2)n(C)c(=O)n3C)C1=O,10,-7,8,-3,-6,13,.,.
O=C(COC(=O)c1ccccc1O)Nc1cccnc1Cl,10,6,1,-4,-2,-2,.,.
CC1CCc2c(nc3sc4c(c3c2N)CCCC4)C1 (centres undefined),19,-19,3,-13,22*,-1,21,20
CC(C)CCNC(=O)NC(=O)CN1C(=O)NC2(CCCCC2)C1=O,15,-15,1,-18,24*,-8,-8,-2
CN(CCOc1ccccc1)C(=S)Nc1ccc(OC(F)F)cc1,5,-7,8,-17,31*,-3,15,32*
O=C(Nc1cccc2ccccc12)c1ccc([N+](=O)[O-])s1,11,-6,6,-3,-4,10,.,.
COC(=O)c1ccc(-c2nc3cc(N)ccc3o2)cc1,17,-12,8,-18,61*,10,-12,18
O=S1(=O)CC(N2CC=CC2)CN1Cc1ccc(F)cc1 (centres undefined),.,.,1,.,.,-16,.,.

# Assay outcomes: PubChem BioAssay, The Scripps Research Institute Molecular Screening Center
